Compound activity as filed in PubChem BioAssay.
OX1R antag-1 – antagonists of human orexin 1 receptor (OX1R) | 330,000 tested, 1.8% active | AID 485270 | O43613 | inhibition, % at 6.6 µM | OX1R-expressing cells, FRET antagonist read-out; in the data active = inhibition mostly above about 38%, no sharp cut-off; inactive = mostly below about 40%
TAAR1 antag – human TAAR1 antagonism; Q96RJ0; CHO RD-HGA16 TAAR1, Fluo-8 calcium fluorescence, antagonist; inhibition, % at 3 µM; 360,000 tested, 1.5% active; AID 624466;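 active = inhibition above a per-plate cutoff, the mean inhibition of test compounds on that plate plus 3 SD, cut at about 49% in these data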
Target sequence (Q96RJ0 whole entry, looked up): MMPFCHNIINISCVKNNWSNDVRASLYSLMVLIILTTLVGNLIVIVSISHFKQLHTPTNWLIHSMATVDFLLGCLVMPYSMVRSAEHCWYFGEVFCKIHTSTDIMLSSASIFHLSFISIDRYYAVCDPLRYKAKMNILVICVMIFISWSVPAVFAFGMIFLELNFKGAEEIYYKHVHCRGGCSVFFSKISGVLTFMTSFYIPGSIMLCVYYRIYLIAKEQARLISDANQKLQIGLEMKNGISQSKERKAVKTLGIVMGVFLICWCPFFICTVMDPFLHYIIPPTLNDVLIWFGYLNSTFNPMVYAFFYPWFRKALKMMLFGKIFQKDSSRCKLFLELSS
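System: RD-HGA16 CHO cells with stable hTAAR1 and Gα16 | Probe or stimulus: EC80 β-phenethylamine stimulus | Dosing: 3 µM, single point | Times: Dye loading 75 min at 37 °C, then 30 min room temperature | Measured by: Fluo-8 calcium-sensitive fluorescence | Read-out basis: % inhibition of agonist calcium response | Replicates: n of 1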
GalR3 antagonist – human GalR3 antagonism | inhibition, % at 3 µM | HEK293 GalR3-CNG cAMP membrane potential fluorescence; galR3 body fused to GalR1 C-terminus | O60755 | 360,000 tested, 0.44% active;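 active = inhibition above the screen-wide average plus 3 SD, cut at about 13% in these data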;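 note: forskolin and galanin both at EC90 stimulate the cells; cAMP rise reported by CNG channel membrane potential dye signal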
Target sequence (O60755 1-299 limits assumed): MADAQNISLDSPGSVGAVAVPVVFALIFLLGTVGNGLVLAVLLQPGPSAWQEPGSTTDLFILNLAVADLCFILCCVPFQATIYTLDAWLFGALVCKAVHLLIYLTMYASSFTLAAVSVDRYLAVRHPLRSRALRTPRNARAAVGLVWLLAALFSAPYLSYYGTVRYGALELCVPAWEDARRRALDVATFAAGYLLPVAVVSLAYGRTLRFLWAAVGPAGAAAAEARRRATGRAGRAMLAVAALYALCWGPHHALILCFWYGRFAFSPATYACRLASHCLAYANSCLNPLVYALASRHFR
TAAR1 agonist – agonists of human TAAR1 | Q96RJ0 | CHO RD-HGA16 TAAR1, Fluo-8 calcium fluorescence; vehicle wells 0%, saturating PEA agonist 100% | activation, % at 3 µM | 360,000 tested, 0.99% active;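 active = activation above the mean activation of all test compounds in the run plus 3 SD, cut at about 38% in these data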
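Test system: RD-HGA16 (CHO) cells co-expressing Gα16 and hTAAR1 | Doses: Single dose, 3 µM | Schedule: 17-24 h seeding, 75 min 37 °C dye, 30 min RT | Evaluation: % activation from peak over basal fluorescence ratio, DMSO-to-PEA scaled | Technique: Kinetic Fluo-8 calcium fluorescence | Benchmarks: Low control DMSO, high control PEA (EC100)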
CHO parental Ca – signal in parental CHO cells, OX1R antagonist counter-screen; parental CHO-K1, ATP-induced calcium, Fluo-8 fluorescence; inhibition, % at 5.6 µM; 330,000 tested, 0.63% active; AID 463079;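 active = inhibition above that plate's mean sample inhibition plus 3 SD, cut at about 26% in these data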
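Material – parental CHO cells · Reagent – ATP stimulus · Compound – single nominal dose of 5.6 µM per compound · Detection – Fluo-8 fluorescence · Read-out basis – percent inhibition of calcium signal · Controls – ATP-challenged DMSO wells low, unchallenged DMSO wells high · Repeats – no replicates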
OX1R antag-2 – blocks the human orexin 1 receptor. CHO/OX1R cells, Fluo-8 calcium fluorescence, orexin A. inhibition, % at 5 µM. 330,000 tested, 0.43% active;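 active = inhibition above its plate's threshold, mean inhibition of all tested compounds on the plate plus 3 SD, cut at about 37% in these data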
TAAR1 nonsel count – nonselective antagonism, TAAR1 counter-screen; 2,400 tested, 77% active; shares compounds with TAAR1 antag; counterscreen cell line, calcium fluorescence, antagonist mode; AID 651780; inhibition, % at 3 µM; in the data active = inhibition above about 22%;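 note: CHO-Ga16 host cells stimulated with ATP at an EC80 level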
TAAR1 antag conf – human TAAR1 antagonism, confirmed | inhibition, % at 3 µM | TAAR1-expressing cells, fluorescence antagonist read-out | AID 651785 | shares compounds with TAAR1 antag | 2,400 tested, 40% active; in the data active = inhibition above about 49%;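 note: CHO-Ga16 host cells challenged with agonist PEA near its EC80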
Ga16 nonsel ag – nonselective Ga16 agonism, counter-screen; shares compounds with TAAR1 antag; Ga16-expressing cells, calcium fluorescence, agonist counterscreen; activation, % at 3 µM; 2,400 tested, 18% active; in the data active = activation above about 12%
TAAR1 ag counter – counter-screen for human TAAR1 antagonists: TAAR1 agonists. activation, % at 3 µM. hTAAR1 cell line, fluorescence activation, agonist mode. 2,400 tested, 2% active. shares compounds with TAAR1 antag. AID 651955; in the data active = activation above about 37%;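 note: CHO cells stably expressing TAAR1 with calcium dye readout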
Numbers stand for hits. Only some compounds are listed: those with a hit (about 4.3% of all), similar ones and a draw of the others.

`CCN(CC)c1nc2ccccc2n(Cc2cccc(OC)c2)c1=O` gave OX1R antag-1 inactive, TAAR1 antag inactive, GalR3 antagonist inactive, TAAR1 agonist inactive, CHO parental Ca inactive and OX1R antag-2 inactive.
COc1ccccc1NC(=O)CSc1nc2ncccc2[nH]1 was read as OX1R antag-1 inactive, TAAR1 antag inactive, GalR3 antagonist inactive, TAAR1 agonist inactive, CHO parental Ca inactive and OX1R antag-2 inactive.
O=C(N[C@H](C(=O)N1CCC[C@H]1C(=O)NCCc1ccccc1Cl)c1ccccc1)c1ccc(Cl)c(Cl)c1 was read as TAAR1 antag inactive, GalR3 antagonist inactive and TAAR1 agonist inactive.
`O=C(NCc1ccccc1)C(c1ccccc1)N(C(=O)c1csnn1)c1ccccc1` (stereo not drawn) gave OX1R antag-1 inactive, TAAR1 antag 62.0, GalR3 antagonist inactive, TAAR1 agonist inactive, CHO parental Ca inactive, OX1R antag-2 inactive, TAAR1 nonsel count 26.6, TAAR1 antag conf 48.6, Ga16 nonsel ag inactive and TAAR1 ag counter inactive.
For COC(=O)c1ccc2c(=O)n(CCCCCC(=O)N3CCN(c4ccccc4)CC3)c(=O)[nH]c2c1 the results were OX1R antag-1 inactive, TAAR1 antag 74, GalR3 antagonist inactive, TAAR1 agonist inactive, CHO parental Ca inactive, OX1R antag-2 inactive, TAAR1 nonsel count 58, TAAR1 antag conf 72, Ga16 nonsel ag 14 and TAAR1 ag counter inactive.
COc1cc(NS(=O)(=O)c2ccc(C)cc2)c2c(c1N)C(=O)c1ccccc1C2=O was read as TAAR1 antag inactive, GalR3 antagonist inactive and TAAR1 agonist inactive.
For CC1=C(C(=O)Nc2cc(C(=O)N3CCN(c4cccc(C)c4C)CC3)ccc2C)SCCO1 the results were OX1R antag-1 inactive, TAAR1 antag 62, GalR3 antagonist inactive, TAAR1 agonist inactive, CHO parental Ca inactive, OX1R antag-2 inactive, TAAR1 nonsel count 34, TAAR1 antag conf inactive, Ga16 nonsel ag inactive and TAAR1 ag counter inactive.
`COCCN(CC(=O)Nc1cccc(C)c1C)C(=O)c1cc2c(s1)CCC2` gave OX1R antag-1 inactive, TAAR1 antag inactive, GalR3 antagonist inactive, TAAR1 agonist inactive, CHO parental Ca inactive and OX1R antag-2 inactive.
O=C(CCc1c[nH]c2ccccc12)Nc1ccc(Nc2cccnc2)c(Br)c1 was read as TAAR1 antag 70.8, GalR3 antagonist inactive, TAAR1 agonist inactive, TAAR1 nonsel count 31.2, TAAR1 antag conf inactive, Ga16 nonsel ag inactive and TAAR1 ag counter inactive.
For O=C(C[C@@H]1C=C[C@@H](NC(=O)C2CC2)[C@@H](CO)O1)NCc1ccccc1Cl the results were TAAR1 antag inactive, GalR3 antagonist inactive and TAAR1 agonist inactive.
`COc1cc(/C=N/NC(=O)CSc2cc(C)c(Br)cc2C)ccc1O` gave OX1R antag-1 48, TAAR1 antag 66, GalR3 antagonist inactive, TAAR1 agonist inactive, CHO parental Ca inactive, OX1R antag-2 inactive, TAAR1 nonsel count 38, TAAR1 antag conf 59, Ga16 nonsel ag 13 and TAAR1 ag counter inactive.
For CC(=O)Nc1ccc(NC2=CC(=O)c3ccccc3C2=O)cc1 the results were OX1R antag-1 inactive, TAAR1 antag inactive, GalR3 antagonist inactive, TAAR1 agonist inactive, CHO parental Ca inactive and OX1R antag-2 inactive.
Screening NC(=O)c1ccsc1NC(=O)COC(=O)Cc1c[nH]c2ccccc12 returned OX1R antag-1 inactive, TAAR1 antag 66.4, GalR3 antagonist inactive, TAAR1 agonist inactive, CHO parental Ca inactive, OX1R antag-2 inactive, TAAR1 nonsel count 46.6, TAAR1 antag conf 55.8, Ga16 nonsel ag 16.6 and TAAR1 ag counter inactive.
`CCC1CN(C(=O)N2CCC(C(=O)NCc3ccccc3OC)CC2)c2cc(C)ccc2O1` (stereo not drawn) gave OX1R antag-1 inactive, TAAR1 antag 53.6, GalR3 antagonist inactive, TAAR1 agonist inactive, CHO parental Ca inactive, OX1R antag-2 inactive, TAAR1 nonsel count 28.6, TAAR1 antag conf inactive, Ga16 nonsel ag inactive and TAAR1 ag counter inactive.
`Cc1ccc2c(c1)N(CC(=O)NCCCc1ccccc1)C(=O)c1cccnc1O2` gave OX1R antag-1 inactive, TAAR1 antag 72.6, GalR3 antagonist inactive, TAAR1 agonist inactive, CHO parental Ca inactive, OX1R antag-2 inactive, TAAR1 nonsel count 26.7, TAAR1 antag conf inactive, Ga16 nonsel ag inactive and TAAR1 ag counter inactive.
Screening COc1ccc(Cl)c(-c2cc(C(=O)NCc3ccc(C(F)(F)F)cc3)[nH]n2)c1 returned TAAR1 antag 63, GalR3 antagonist inactive, TAAR1 agonist inactive, TAAR1 nonsel count 32, TAAR1 antag conf inactive, Ga16 nonsel ag 19 and TAAR1 ag counter inactive.
For CSc1ccc(CCNC(=O)CN2C(=O)c3cccnc3Oc3ccc(C)cc32)cc1 the results were OX1R antag-1 inactive, TAAR1 antag 74.3, GalR3 antagonist inactive, TAAR1 agonist inactive, CHO parental Ca inactive, OX1R antag-2 inactive, TAAR1 nonsel count 24.9, TAAR1 antag conf 53.2, Ga16 nonsel ag inactive and TAAR1 ag counter inactive.
Screening COc1ccccc1N1CCN(C(=O)CCc2nnc3ccc(N4CCC(C)CC4)nn23)CC1 returned OX1R antag-1 inactive, TAAR1 antag 53, GalR3 antagonist inactive, TAAR1 agonist inactive, CHO parental Ca inactive, OX1R antag-2 inactive, TAAR1 nonsel count 22, TAAR1 antag conf inactive, Ga16 nonsel ag inactive and TAAR1 ag counter inactive.
CCCCNCc1cc2ccccc2o1 was read as OX1R antag-1 inactive, TAAR1 antag 103.5, GalR3 antagonist inactive, TAAR1 agonist inactive, CHO parental Ca inactive, OX1R antag-2 inactive, TAAR1 nonsel count inactive, TAAR1 antag conf inactive, Ga16 nonsel ag inactive and TAAR1 ag counter inactive.
CCOC(=O)Cc1csc(NC(=O)c2ccc(F)cc2)n1 was read as OX1R antag-1 inactive, TAAR1 antag inactive, GalR3 antagonist inactive, TAAR1 agonist inactive, CHO parental Ca inactive and OX1R antag-2 inactive.
`COc1ccc(CNCCS(=O)(=O)NN2CCOCC2)cc1` gave OX1R antag-1 inactive, TAAR1 antag inactive, GalR3 antagonist inactive, TAAR1 agonist inactive, CHO parental Ca inactive and OX1R antag-2 inactive.
For COc1ccc(-c2nnc(NC(=O)c3ccco3)s2)cc1 the results were OX1R antag-1 inactive, TAAR1 antag inactive, GalR3 antagonist inactive, TAAR1 agonist inactive, CHO parental Ca inactive and OX1R antag-2 inactive.
